# Experimental data reported in ChEMBL document CHEMBL5724801, “EUbOPEN Chemogenomics Library - Multiplex” (2024).
# Values joined by “and” are separate entries in the source; they are usually repeats but may differ in a detail not shown here. Identical values can stand only once.
# Tested on: U2OS
# Assay: Multiplex assay against U2OS
# Assay type: toxicity, cell-based
# Details: human
# How it was run: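 Hoechst33342, BioTracker Green Microtubule Cytoskeleton Dye, MitoTracker Red and Annexin V Alexa Fluor 680 were added to live cells at seeding, and imaging on a CQ1 microscope at 37°C and 5% CO2 followed compound addition. Gating by CellPathfinder machine learning separated cells into Hoechst high-intensity objects or normal cells, then normal cells into healthy, pyknosed or fragmented nuclei, then pyknosed cells into mitotic or apoptotic. Per cents of healthy-nucleus cells are reported for the tubulin, mitochondrial-mass and membrane-permeability phenotypes.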
# [1] = 12 h, 1 µM, compound concentration 1 uM
# [2] = 12 h, 10 µM, compound concentration 10 uM
# [3] = 24 h, 1 µM, compound concentration 1 uM
# [4] = 24 h, 10 µM, compound concentration 10 uM
# [5] = 48 h, 1 µM, compound concentration 1 uM
# [6] = 48 h, 10 µM, compound concentration 10 uM
compound,measurement,setting,value
CC(C)Oc1ccc(F)c(-c2cnc(N)c(C(=O)Nc3cnccc3N3CCC[C@@H](C(=O)O)C3)n2)c1,Population Apoptotic (%),[1],45.71% and 37.5%
same,Population Fragmented Nuclei (%),[1],1.25% and 5.73%
same,Population Healthy Nuclei (%),[1],90.02% and 84.08%
same,Population Hoechst High Intensity Objects (%),[1],0%
same,Population Membrane Permeable-Phenotype (%),[1],0.28% and 7.58%
same,Population Mitochondria Different-Phenotype (%),[1],0% and 6.82%
same,Population Mitotic Cells (%),[1],54.29% and 62.5%
same,Population Normal (%),[1],100%
same,Population Pyknosed Nuclei (%),[1],8.73% and 10.19%
same,Population Tubulin-Different-Phenotype (%),[1],0.28% and 0%
same,Total Cell Count,[1],401 and 157
same,Population Apoptotic (%),[2],73.33% and 43.75%
same,Population Fragmented Nuclei (%),[2],9.57% and 11.05%
same,Population Healthy Nuclei (%),[2],83.25% and 79.65%
same,Population Hoechst High Intensity Objects (%),[2],0%
same,Population Membrane Permeable-Phenotype (%),[2],8.33% and 15.33%
same,Population Mitotic Cells (%),[2],26.67% and 56.25%
same,Population Normal (%),[2],100%
same,Population Pyknosed Nuclei (%),[2],7.18% and 9.3%
same,Population Tubulin-Different-Phenotype (%),[2],4.02% and 3.65%
same,Total Cell Count,[2],418 and 172
same,Population Apoptotic (%),[3],38.6% and 34.38%
same,Population Fragmented Nuclei (%),[3],1.54% and 3.88%
same,Population Healthy Nuclei (%),[3],87.45% and 80.58%
same,Population Hoechst High Intensity Objects (%),[3],0%
same,Population Membrane Permeable-Phenotype (%),[3],0.66% and 4.22%
same,Population Mitochondria Different-Phenotype (%),[3],0% and 3.61%
same,Population Mitotic Cells (%),[3],61.4% and 65.62%
same,Population Normal (%),[3],100%
same,Population Pyknosed Nuclei (%),[3],11% and 15.53%
same,Population Tubulin-Different-Phenotype (%),[3],1.1% and 0%
same,Total Cell Count,[3],518 and 206
same,Population Apoptotic (%),[4],49.3% and 65.52%
same,Population Fragmented Nuclei (%),[4],11.73% and 11.05%
same,Population Healthy Nuclei (%),[4],74.16% and 73.68%
same,Population Hoechst High Intensity Objects (%),[4],0%
same,Population Mitotic Cells (%),[4],50.7% and 34.48%
same,Population Normal (%),[4],100%
same,Population Pyknosed Nuclei (%),[4],14.12% and 15.26%
same,Population Tubulin-Different-Phenotype (%),[4],6.97% and 2.14%
same,Total Cell Count,[4],503 and 190
same,Population Apoptotic (%),[5],39.13% and 30.56%
same,Population Fragmented Nuclei (%),[5],2.98% and 4.32%
same,Population Healthy Nuclei (%),[5],86.85% and 84.57%
same,Population Hoechst High Intensity Objects (%),[5],0% and 0.31%
same,Population Membrane Permeable-Phenotype (%),[5],2.04% and 2.92%
same,Population Mitochondria Different-Phenotype (%),[5],0% and 2.55%
same,Population Mitotic Cells (%),[5],60.87% and 69.44%
same,Population Normal (%),[5],100% and 99.69%
same,Population Pyknosed Nuclei (%),[5],10.17% and 11.11%
same,Population Tubulin-Different-Phenotype (%),[5],1.65% and 1.82%
same,Total Cell Count,[5],905 and 325
same,Population Apoptotic (%),[6],62.73% and 80.56%
same,Population Fragmented Nuclei (%),[6],8.71% and 11.34%
same,Population Healthy Nuclei (%),[6],63.24% and 58.4%
same,Population Hoechst High Intensity Objects (%),[6],0%
same,Population Membrane Permeable-Phenotype (%),[6],2.48% and 6.47%
same,Population Mitotic Cells (%),[6],37.27% and 19.44%
same,Population Normal (%),[6],100%
same,Population Pyknosed Nuclei (%),[6],28.05% and 30.25%
same,Population Tubulin-Different-Phenotype (%),[6],16.25% and 8.63%
same,Total Cell Count,[6],574 and 238
O=C1NCc2ccc3c(-c4cccc(Cl)c4)c[nH]c3c21,Population Apoptotic (%),[1],16.88% and 44.83%
same,Population Fragmented Nuclei (%),[1],2.23% and 1.96%
same,Population Healthy Nuclei (%),[1],76.32% and 79.08%
same,Population Hoechst High Intensity Objects (%),[1],0%
same,Population Membrane Permeable-Phenotype (%),[1],1.46% and 3.31%
same,Population Mitochondria Different-Phenotype (%),[1],0% and 8.26%
same,Population Mitotic Cells (%),[1],83.12% and 55.17%
same,Population Normal (%),[1],100%
same,Population Pyknosed Nuclei (%),[1],21.45% and 18.95%
same,Population Tubulin-Different-Phenotype (%),[1],1.46% and 2.48%
same,Total Cell Count,[1],359 and 153
same,Population Apoptotic (%),[2],31.03% and 23.81%
same,Population Fragmented Nuclei (%),[2],0.99% and 2.27%
same,Population Healthy Nuclei (%),[2],79.87% and 81.82%
same,Population Hoechst High Intensity Objects (%),[2],0%
same,Population Membrane Permeable-Phenotype (%),[2],2.89% and 3.7%
same,Population Mitochondria Different-Phenotype (%),[2],0% and 15.74%
same,Population Mitotic Cells (%),[2],68.97% and 76.19%
same,Population Normal (%),[2],100%
same,Population Pyknosed Nuclei (%),[2],19.14% and 15.91%
same,Population Tubulin-Different-Phenotype (%),[2],2.07% and 0.93%
same,Total Cell Count,[2],303 and 132
same,Population Apoptotic (%),[3],34.38% and 19.64%
same,Population Fragmented Nuclei (%),[3],3.92% and 1.72%
same,Population Healthy Nuclei (%),[3],66.59% and 66.09%
same,Population Hoechst High Intensity Objects (%),[3],0% and 0.57%
same,Population Membrane Permeable-Phenotype (%),[3],0.69% and 3.48%
same,Population Mitochondria Different-Phenotype (%),[3],0% and 8.7%
same,Population Mitotic Cells (%),[3],65.62% and 80.36%
same,Population Normal (%),[3],100% and 99.43%
same,Population Pyknosed Nuclei (%),[3],29.49% and 32.18%
same,Population Tubulin-Different-Phenotype (%),[3],1.73% and 2.61%
same,Total Cell Count,[3],434 and 175
same,Population Apoptotic (%),[4],50% and 28.3%
same,Population Fragmented Nuclei (%),[4],4.05% and 5.47%
same,Population Healthy Nuclei (%),[4],49.22% and 53.12%
same,Population Hoechst High Intensity Objects (%),[4],0.62% and 0%
same,Population Membrane Permeable-Phenotype (%),[4],0.63% and 8.82%
same,Population Mitochondria Different-Phenotype (%),[4],0% and 8.82%
same,Population Mitotic Cells (%),[4],50% and 71.7%
same,Population Normal (%),[4],99.38% and 100%
same,Population Pyknosed Nuclei (%),[4],46.73% and 41.41%
same,Population Tubulin-Different-Phenotype (%),[4],1.27% and 1.47%
same,Total Cell Count,[4],323 and 128
same,Population Apoptotic (%),[5],63.69% and 70.59%
same,Population Fragmented Nuclei (%),[5],9.74% and 8.94%
same,Population Healthy Nuclei (%),[5],47.18% and 43.58%
same,Population Hoechst High Intensity Objects (%),[5],0%
same,Population Membrane Permeable-Phenotype (%),[5],1.63% and 6.41%
same,Population Mitotic Cells (%),[5],36.31% and 29.41%
same,Population Normal (%),[5],100%
same,Population Pyknosed Nuclei (%),[5],43.08% and 47.49%
same,Population Tubulin-Different-Phenotype (%),[5],6.52% and 2.56%
same,Total Cell Count,[5],390 and 179
same,Population Apoptotic (%),[6],70.56% and 84.62%
same,Population Fragmented Nuclei (%),[6],6.99% and 3.12%
same,Population Healthy Nuclei (%),[6],38.3% and 46.09%
same,Population Hoechst High Intensity Objects (%),[6],0%
same,Population Membrane Permeable-Phenotype (%),[6],2.38% and 6.78%
same,Population Mitotic Cells (%),[6],29.44% and 15.38%
same,Population Normal (%),[6],100%
same,Population Pyknosed Nuclei (%),[6],54.71% and 50.78%
same,Population Tubulin-Different-Phenotype (%),[6],10.32% and 5.08%
same,Total Cell Count,[6],329 and 128
COc1ccc2nc3ccc(OC)cc3c(SCCCN)c2c1.Cl,Population Apoptotic (%),[1],33.33% and 48.15%
same,Population Fragmented Nuclei (%),[1],5.01% and 5.7%
same,Population Healthy Nuclei (%),[1],88.22% and 80.31%
same,Population Hoechst High Intensity Objects (%),[1],0%
same,Population Membrane Permeable-Phenotype (%),[1],0.85% and 1.94%
same,Population Mitochondria Different-Phenotype (%),[1],0% and 12.26%
same,Population Mitotic Cells (%),[1],66.67% and 51.85%
same,Population Normal (%),[1],100%
same,Population Pyknosed Nuclei (%),[1],6.77% and 13.99%
same,Population Tubulin-Different-Phenotype (%),[1],1.14% and 0%
same,Total Cell Count,[1],399 and 193
same,Population Apoptotic (%),[2],50% and 100%
same,Population Fragmented Nuclei (%),[2],77.73% and 91.54%
same,Population Healthy Nuclei (%),[2],21.48% and 8.25%
same,Population Hoechst High Intensity Objects (%),[2],8.43% and 7.62%
same,Population Normal (%),[2],91.57% and 92.38%
same,Population Pyknosed Nuclei (%),[2],0.79% and 0.21%
same,Population Tubulin-Different-Phenotype (%),[2],28.57% and 40.17%
same,Total Cell Count,[2],1388 and 1535
same,Population Apoptotic (%),[3],29.73% and 51.52%
same,Population Fragmented Nuclei (%),[3],3.05% and 1.4%
same,Population Healthy Nuclei (%),[3],89.9% and 83.18%
same,Population Hoechst High Intensity Objects (%),[3],0%
same,Population Membrane Permeable-Phenotype (%),[3],0.85% and 2.81%
same,Population Mitochondria Different-Phenotype (%),[3],0% and 7.3%
same,Population Mitotic Cells (%),[3],70.27% and 48.48%
same,Population Normal (%),[3],100%
same,Population Pyknosed Nuclei (%),[3],7.05% and 15.42%
same,Population Tubulin-Different-Phenotype (%),[3],1.06% and 1.69%
same,Total Cell Count,[3],525 and 214
same,Population Apoptotic (%),[4],50% and 78.57%
same,Population Fragmented Nuclei (%),[4],75.02% and 91.84%
same,Population Hoechst High Intensity Objects (%),[4],12.85% and 7.48%
same,Population Mitotic Cells (%),[4],50% and 21.43%
same,Population Normal (%),[4],87.15% and 92.52%
same,Population Pyknosed Nuclei (%),[4],0.64% and 0.94%
same,Population Tubulin-Different-Phenotype (%),[4],6.62% and 18.52%
same,Total Cell Count,[4],1424 and 1617
same,Population Apoptotic (%),[5],46.15% and 46.51%
same,Population Fragmented Nuclei (%),[5],3.96% and 4.36%
same,Population Healthy Nuclei (%),[5],90.62% and 82.24%
same,Population Hoechst High Intensity Objects (%),[5],0%
same,Population Membrane Permeable-Phenotype (%),[5],1.03% and 0.76%
same,Population Mitochondria Different-Phenotype (%),[5],0% and 2.65%
same,Population Mitotic Cells (%),[5],53.85% and 53.49%
same,Population Normal (%),[5],100%
same,Population Pyknosed Nuclei (%),[5],5.42% and 13.4%
same,Population Tubulin-Different-Phenotype (%),[5],0.8% and 1.52%
same,Total Cell Count,[5],960 and 321
same,Population Apoptotic (%),[6],45% and 53.85%
same,Population Fragmented Nuclei (%),[6],69.73% and 94.1%
same,Population Hoechst High Intensity Objects (%),[6],23.54% and 11.4%
same,Population Mitotic Cells (%),[6],55% and 46.15%
same,Population Normal (%),[6],76.46% and 88.6%
same,Population Pyknosed Nuclei (%),[6],2.07% and 0.82%
same,Population Tubulin-Different-Phenotype (%),[6],6.23% and 18.52%
same,Total Cell Count,[6],1266 and 1798
